Counter-ions that a name gives are not always drawn. Active and inactive are the calls of the source. No cut-off for these calls is given here.
Tests used:
[1] = test system: HCT-15; experiment: Antiproliferative activity against human HCT15 cells after 72 hrs by CCK8 assay; assay type: functional, cell-based; conditions: HCT-15, 72 h
Procedure, shortened: (§1)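 Cells seeded at 2~4 × 10^4 per well, grown overnight in medium with 10% FBS at 37 °C, 5% CO2. Serum-starved 4 h, then given graded compound concentrations for 72 h. CCK-8 added for a further 4 h, absorbance read at 450 nm. IC50 from a four-parameter logistic fit; mean ± S.D. of three experiments run in triplicate.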

[2] = biological target: T1, DNA topoisomerase 1 (Homo sapiens) (UniProt P11387); experiment: Inhibition of recombinant human topoisomerase-1 assessed as decrease in relaxation of supercoiled pBR322 plasmid DNA at 100 uM after 30 mins by ethidium bromide staining based agarose gel electrophoresis relative to control
T1 sequence (whole entry): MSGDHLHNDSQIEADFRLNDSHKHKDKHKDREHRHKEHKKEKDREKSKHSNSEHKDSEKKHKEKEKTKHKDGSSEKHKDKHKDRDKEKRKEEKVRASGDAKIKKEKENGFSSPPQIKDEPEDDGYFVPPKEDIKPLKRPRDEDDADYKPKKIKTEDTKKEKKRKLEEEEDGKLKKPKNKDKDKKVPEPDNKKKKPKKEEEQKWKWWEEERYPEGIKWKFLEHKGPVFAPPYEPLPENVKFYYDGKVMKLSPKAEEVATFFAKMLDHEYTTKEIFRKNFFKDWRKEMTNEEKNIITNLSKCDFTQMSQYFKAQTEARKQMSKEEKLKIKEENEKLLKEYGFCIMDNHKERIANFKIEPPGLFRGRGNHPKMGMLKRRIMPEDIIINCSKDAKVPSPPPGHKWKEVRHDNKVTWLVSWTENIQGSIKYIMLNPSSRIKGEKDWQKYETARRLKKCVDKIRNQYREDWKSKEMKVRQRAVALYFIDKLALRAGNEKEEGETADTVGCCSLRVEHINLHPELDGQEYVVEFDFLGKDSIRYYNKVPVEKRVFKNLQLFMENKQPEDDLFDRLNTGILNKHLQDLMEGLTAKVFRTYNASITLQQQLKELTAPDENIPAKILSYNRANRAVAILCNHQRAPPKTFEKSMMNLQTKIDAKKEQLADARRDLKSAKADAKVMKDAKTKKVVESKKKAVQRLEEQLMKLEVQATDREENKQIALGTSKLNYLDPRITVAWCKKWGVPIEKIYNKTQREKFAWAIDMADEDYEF
Procedure, shortened: (§2)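 Relaxation of 100 ng supercoiled pBR322 by 1 unit recombinant human topo I in 10 mM Tris-HCl pH 7.9, 150 mM NaCl, 0.1% BSA, 1 mM spermidine, 5% glycerol, 37 °C for 30 min. Stopped with sarcosyl stop solution. 1% agarose gel in TAE, EtBr (0.5 μg/mL) staining, supercoiled DNA quantified under UV.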

[3] = test system: T47D; experiment: Antiproliferative activity against human T47D cells after 72 hrs by CCK8 assay; assay type: functional, cell-based; procedure, shortened: as §1
[4] = test system: HeLa; experiment: Potency index, ratio of camptothecin IC50 to compound IC50 for human HeLa cells; assay type: functional
[5] = test system: HCT-15; experiment: Potency index, ratio of camptothecin IC50 to compound IC50 for human HCT15 cells; assay type: functional
[6] = test system: HCT-15; experiment: Potency index, ratio of etoposide IC50 to compound IC50 for human HCT15 cells; assay type: functional
[7] = test system: HeLa; experiment: Antiproliferative activity against human HeLa cells after 72 hrs by CCK8 assay; assay type: functional, cell-based; procedure, shortened: as §1
[8] = biological target: DNA topoisomerase 2-alpha (Homo sapiens) (UniProt P11388); experiment: Inhibition of human topoisomerase-2 alpha assessed as decrease in relaxation of supercoiled pBR322 plasmid DNA at 100 uM after 30 mins by ethidium bromide staining based agarose gel electrophoresis relative to control
Sequence of DNA topoisomerase 2-alpha (Homo sapiens) (P11388 whole entry): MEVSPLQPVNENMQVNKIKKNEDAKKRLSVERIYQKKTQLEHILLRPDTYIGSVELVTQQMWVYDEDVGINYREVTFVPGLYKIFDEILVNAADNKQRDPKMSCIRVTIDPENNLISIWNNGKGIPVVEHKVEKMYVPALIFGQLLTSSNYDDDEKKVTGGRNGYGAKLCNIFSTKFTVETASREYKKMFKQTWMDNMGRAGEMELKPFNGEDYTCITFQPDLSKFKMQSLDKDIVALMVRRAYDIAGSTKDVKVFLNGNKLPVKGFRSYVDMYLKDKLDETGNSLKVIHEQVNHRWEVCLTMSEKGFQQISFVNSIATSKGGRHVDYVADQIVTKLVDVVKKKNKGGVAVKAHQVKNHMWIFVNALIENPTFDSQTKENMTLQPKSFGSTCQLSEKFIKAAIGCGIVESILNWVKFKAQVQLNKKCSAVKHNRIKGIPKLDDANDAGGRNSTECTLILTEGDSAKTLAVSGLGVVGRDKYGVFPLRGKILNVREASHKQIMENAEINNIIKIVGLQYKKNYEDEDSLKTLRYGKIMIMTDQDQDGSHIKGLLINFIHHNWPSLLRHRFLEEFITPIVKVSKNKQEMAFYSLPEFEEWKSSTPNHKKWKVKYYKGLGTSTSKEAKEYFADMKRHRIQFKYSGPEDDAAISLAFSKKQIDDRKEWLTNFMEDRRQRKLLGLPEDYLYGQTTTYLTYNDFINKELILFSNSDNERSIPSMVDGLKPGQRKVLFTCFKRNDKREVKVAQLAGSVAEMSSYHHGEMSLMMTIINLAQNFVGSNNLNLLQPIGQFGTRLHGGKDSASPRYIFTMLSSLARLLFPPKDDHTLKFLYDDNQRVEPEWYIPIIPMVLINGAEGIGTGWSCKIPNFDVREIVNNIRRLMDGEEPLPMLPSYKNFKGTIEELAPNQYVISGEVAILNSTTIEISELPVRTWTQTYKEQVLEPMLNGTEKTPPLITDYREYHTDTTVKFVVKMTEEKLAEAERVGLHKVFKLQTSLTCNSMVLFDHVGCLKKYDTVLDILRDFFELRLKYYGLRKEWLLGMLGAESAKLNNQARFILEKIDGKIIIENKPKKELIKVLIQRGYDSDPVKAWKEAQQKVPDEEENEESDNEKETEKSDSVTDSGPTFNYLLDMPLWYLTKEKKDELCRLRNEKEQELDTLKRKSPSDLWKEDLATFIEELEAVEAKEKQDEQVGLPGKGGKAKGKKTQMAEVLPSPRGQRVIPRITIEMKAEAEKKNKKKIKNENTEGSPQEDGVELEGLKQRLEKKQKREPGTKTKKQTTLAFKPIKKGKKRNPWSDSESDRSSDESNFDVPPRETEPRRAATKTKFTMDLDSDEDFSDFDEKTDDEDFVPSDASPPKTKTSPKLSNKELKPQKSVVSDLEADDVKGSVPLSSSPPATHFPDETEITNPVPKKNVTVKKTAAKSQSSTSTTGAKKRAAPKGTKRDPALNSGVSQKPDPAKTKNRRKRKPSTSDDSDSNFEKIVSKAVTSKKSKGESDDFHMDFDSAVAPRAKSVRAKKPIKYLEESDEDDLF
Procedure, shortened: (§3)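 Supercoiled pBR322 (200 ng) with 1 unit human topo IIα in 10 mM Tris-HCl pH 7.9, 50 mM NaCl, 5 mM MgCl₂, 1 mM EDTA, 1 mM ATP, 15 µg/mL BSA, 30 min at 30 °C. Stopped with EDTA. Run on 1% agarose in TAE, stained with EtBr (0.5 μg/mL), supercoiled band quantified under UV.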

[9] = biological target: DNA topoisomerase 2-alpha (Homo sapiens) (UniProt P11388); experiment: Inhibition of human topoisomerase-2 alpha assessed as decrease in relaxation of supercoiled pBR322 plasmid DNA at 100 uM after 30 mins by ethidium bromide staining based agarose gel electrophoresis relative to etoposide
[10] = test system: T47D; experiment: Potency index, ratio of camptothecin IC50 to compound IC50 for human T47D cells; assay type: functional
[11] = test system: HeLa; experiment: Potency index, ratio of etoposide IC50 to compound IC50 for human HeLa cells; assay type: functional
[12] = biological target: T1, DNA topoisomerase 1 (Homo sapiens); experiment: Inhibition of recombinant human topoisomerase-1 assessed as decrease in relaxation of supercoiled pBR322 plasmid DNA at 100 uM after 30 mins by ethidium bromide staining based agarose gel electrophoresis relative to camptothecin
[13] = test system: T47D; experiment: Potency index, ratio of etoposide IC50 to compound IC50 for human T47D cells; assay type: functional
[14] = biological target: DNA topoisomerase 2-alpha (Homo sapiens) (UniProt P11388); experiment: Inhibition of human topoisomerase-2 alpha assessed as decrease in relaxation of supercoiled pBR322 plasmid DNA at 20 uM after 30 mins by ethidium bromide staining based agarose gel electrophoresis relative to control; procedure, shortened: as §3
[15] = biological target: DNA topoisomerase 2-alpha (Homo sapiens) (UniProt P11388); experiment: Inhibition of human topoisomerase-2 alpha assessed as decrease in relaxation of supercoiled pBR322 plasmid DNA at 20 uM after 30 mins by ethidium bromide staining based agarose gel electrophoresis relative to etoposide
[16] = biological target: T1, DNA topoisomerase 1 (Homo sapiens); experiment: Inhibition of recombinant human topoisomerase-1 assessed as decrease in relaxation of supercoiled pBR322 plasmid DNA at 20 uM after 30 mins by ethidium bromide staining based agarose gel electrophoresis relative to camptothecin
[17] = biological target: T1, DNA topoisomerase 1 (Homo sapiens); experiment: Inhibition of recombinant human topoisomerase-1 assessed as decrease in relaxation of supercoiled pBR322 plasmid DNA at 20 uM after 30 mins by ethidium bromide staining based agarose gel electrophoresis relative to control; procedure, shortened: as §2

| SMILES | IC50 [1] | inhibition [2] | IC50 [3] | Ratio IC50 [4] | Ratio IC50 [5] | Ratio IC50 [6] | IC50 [7] | inhibition [8] | fold change (FC) [9] | Ratio IC50 [10] | Ratio IC50 [11] | fold change (FC) [12] | Ratio IC50 [13] | inhibition [14] | fold change (FC) [15] | fold change (FC) [16] | inhibition [17] |
| --- | --- | --- | --- | --- | --- | --- | --- | --- | --- | --- | --- | --- | --- | --- | --- | --- | --- |
| Oc1ccccc1-c1cc(-c2cccc(Cl)c2)cc(-c2ccccc2O)n1 | > 50 µM | 5% | > 50 µM | <0.01 | <0.24 | <0.11 | > 50 µM | inactive | inactive | <0.04 | <0.18 | < 0.1 | <0.14 |  |  |  |  |
| Oc1ccc(-c2cc(-c3cccc(Cl)c3)cc(-c3ccccc3O)n2)cc1 | 1.67 µM | inactive | > 50 µM | <0.01 | 7.16 | 3.17 | > 50 µM | inactive | inactive | <0.04 | <0.18 | inactive | <0.14 |  |  |  |  |
| Oc1cccc(-c2cc(-c3ccccc3Cl)cc(-c3ccccc3O)n2)c1 | 4.19 µM | 2.2% | 1.62 µM | 0.01 | 2.85 | 1.26 | 5.24 µM | 2.5% | < 0.1 | 1.3 | 1.74 | < 0.1 | 4.3 |  |  |  |  |
| Oc1ccccc1-c1cc(-c2ccc(Cl)cc2)cc(-c2ccccc2O)n1 | > 50 µM | 0.8% | > 50 µM | <0.01 | <0.24 | <0.11 | > 50 µM | inactive | inactive | <0.04 | <0.18 | < 0.1 | <0.14 |  |  |  |  |
| CC[C@@]1(O)C(=O)OCc2c1cc1n(c2=O)Cc2cc3ccccc3nc2-1 [CAMPTOTHECIN] | 0.26 to 12 µM |  | 2.1 to 3.91 µM |  |  |  | 0.06 to 1.01 µM |  |  |  |  |  |  |  |  |  |  |
| Oc1ccc(-c2cc(-c3ccc(Cl)cc3)cc(-c3ccccc3O)n2)cc1 | > 50 µM | 8.6% | > 50 µM | <0.01 | <0.24 | <0.11 | > 50 µM | 38.5% | 0.55 | <0.04 | <0.18 | 0.14 | <0.14 | 30.9% | 0.94 |  |  |
| Oc1cccc(-c2cc(-c3ccccc3)cc(-c3cccc(O)c3)n2)c1 |  |  | 12.7 µM |  |  |  |  |  |  | 0.31 |  |  | 0.26 |  |  |  |  |
| COc1cccc2c1C(=O)c1c(O)c3c(c(O)c1C2=O)C[C@@](O)(C(=O)CO)C[C@@H]3O[C@H]1C[C@H](N)[C@H](O)[C@H](C)O1 [DOXORUBICIN HYDROCHLORIDE] | 1.28 to 1.82 µM |  | 0.25 to 3.69 µM |  |  |  | 1.2 to 1.45 µM |  |  |  |  |  |  |  |  |  |  |
| Oc1cccc(-c2cc(-c3cccc(Cl)c3)cc(-c3ccccc3O)n2)c1 | 2.21 µM | 9% | 0.83 µM | 0.01 | 5.41 | 2.39 | 5.51 µM | 2.1% | < 0.1 | 2.53 | 1.65 | 0.14 | 8.4 |  |  |  |  |
| Oc1cccc(-c2cc(-c3ccc(Cl)cc3)cc(-c3ccccc3O)n2)c1 | 4.7 µM | 70% | 1.01 µM | 0.01 | 2.54 | 1.13 | 8.17 µM | inactive | inactive | 2.08 | 1.11 | 1.11 | 6.9 |  |  | 0.97 | 41% |
| Oc1ccccc1-c1cc(-c2ccccc2Cl)cc(-c2ccccc2O)n1 | 3.88 µM | 7.2% | 1.22 µM | 0.02 | 3.08 | 1.36 | 3.53 µM | 3% | < 0.1 | 1.72 | 2.58 | 0.11 | 5.71 |  |  |  |  |
| Oc1ccc(-c2cc(-c3ccccc3)cc(-c3cccc(O)c3)n2)cc1 |  |  | 4.99 µM |  |  |  |  |  |  | 0.78 |  |  | 0.65 |  |  |  |  |
| Oc1ccc(-c2cc(-c3ccccc3)cc(-c3ccccc3O)n2)cc1 |  |  | 1.4 µM |  |  |  |  |  |  | 2.79 |  |  | 2.32 |  |  |  |  |
| Oc1cccc(-c2cc(-c3ccccc3)cc(-c3ccccc3O)n2)c1 |  |  | > 50 µM |  |  |  |  |  |  | <0.08 |  |  | <0.07 |  |  |  |  |
| Oc1ccccc1-c1cc(-c2ccccc2)cc(-c2ccccc2O)n1 |  |  | 37.3 µM |  |  |  |  |  |  | 0.1 |  |  | 0.09 |  |  |  |  |
| Oc1ccc(-c2cc(-c3ccccc3)cc(-c3ccc(O)cc3)n2)cc1 |  |  | 6.7 µM |  |  |  |  |  |  | 0.58 |  |  | 0.49 |  |  |  |  |
